Data set [1] is described as follows: Michaelis-Menten constant against mammalian malate dehydrogenase (MDH). The method in brief: (§1)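 NAD is varied and the A340 increase from NADH formation is monitored (ε 6.22 mM-1 cm-1). Buffers differ by enzyme: ADH in 0.1 M phosphate, pH 8.0, with ethanol 1.2 mM; GDH in 0.1 M phosphate, pH 7.0, with 10 μM EDTA; LDH and MDH in 0.05 M Tris-HCl, pH 9.0. At least duplicate.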

Data set [2] has as its system NC(=O)c1ccc[n+]([C@@H]2O[C@H](COP(=O)([O-])OP(=O)(O)OC[C@H]3O[C@@H](n4cnc5c(N)ncnc54)[C@H](O)[C@@H]3O)[C@@H](O)[C@H]2O)c1. Briefly: Michaelis-Menten constant against mammalian glutamate dehydrogenase (GDH). The gist of the method: as §1
Data set [3] shares this test system. Put plainly: Michaelis-Menten constant against mammalian lactate dehydrogenase (LDH). As to conditions: Sus scrofa. The gist of the method:
as §1

The results in this text go back to ChEMBL document CHEMBL1127319, “CNAD: a potent and specific inhibitor of alcohol dehydrogenase” (J Med Chem, 1994).

A word on the Km: it is the substrate concentration at which the rate is half of its maximum.

Glutamate dehydrogenase 1, mitochondrial (Bos taurus), P00366, sequence (P00366 whole entry): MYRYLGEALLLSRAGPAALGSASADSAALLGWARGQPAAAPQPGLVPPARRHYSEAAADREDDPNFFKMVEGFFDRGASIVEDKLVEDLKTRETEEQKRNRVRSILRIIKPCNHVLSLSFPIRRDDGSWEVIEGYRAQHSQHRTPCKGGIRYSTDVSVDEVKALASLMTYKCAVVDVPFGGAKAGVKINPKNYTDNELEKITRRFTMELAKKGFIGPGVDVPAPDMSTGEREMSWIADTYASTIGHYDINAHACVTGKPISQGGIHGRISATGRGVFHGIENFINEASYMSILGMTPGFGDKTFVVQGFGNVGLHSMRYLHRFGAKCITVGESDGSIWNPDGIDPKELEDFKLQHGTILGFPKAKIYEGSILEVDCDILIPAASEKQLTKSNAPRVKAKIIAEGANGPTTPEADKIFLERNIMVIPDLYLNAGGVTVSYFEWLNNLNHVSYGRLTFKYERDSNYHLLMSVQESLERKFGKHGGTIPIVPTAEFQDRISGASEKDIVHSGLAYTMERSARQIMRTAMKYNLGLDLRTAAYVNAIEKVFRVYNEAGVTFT

For the compound `NC(=O)c1ccc[n+]([C@@H]2O[C@H](COP(=O)([O-])OP(=O)(O)OC[C@H]3O[C@@H](n4cnc5c(N)ncnc54)[C@H](O)[C@@H]3O)[C@@H](O)[C@H]2O)c1`, the Km in data set [1] turned out to be 32 µM. For “Glutamate dehydrogenase 1, mitochondrial (Bos taurus), P00366”, the Km in data set [2] was determined as 30 µM. Turning to “L-lactate dehydrogenase A chain (Homo sapiens) (from UniProt P00338)”, the Km in data set [3] amounted to 141 µM.
